Rows were chosen to be rich in hits. Some 3.7% of all compounds tested hit in one or more screens of this group.
hERG protect = shields human hERG channel from block by proarrhythmic agents; CHO-hERG, FluxOR thallium flux, dofetilide IC70 present; Q12809; activation (rescue from dofetilide block), less the hit threshold, % at 10 µM; AID 1511; 310,000 tested, 0.51% active;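 active = activation above the mean of controls blocked by dofetilide plus 5 SD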;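 also: thallium influx through hERG after potassium depolarization seen as dye fluorescence rise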
KCNK9 inh-1 = inhibitors of human KCNK9 two-pore domain potassium channel; Q9NPC2; HEK293 KCNK9, FluxOR thallium flux fluorescence; active compounds read low; B-score at 10 µM; 310,000 tested, 1.2% active; AID 488922;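 active = ratio B-score over 3 SD below the library mean, with starting fluorescence within 5 SD of its mean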;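 also: negative B-score means less thallium flux so channel inhibition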
KCNK3 block = human KCNK3 channel inhibition, primary screen; 340,000 tested, 0.84% active; CHO-KCNK3 thallium flux, FluxOR fluorescence; active compounds read low; AID 602410; B-score at 10 µM;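 active = B-score under library mean minus 4 SD, starting fluorescence ratio at most library mean plus 5 SD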;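 also: more negative B-score means stronger inhibition of thallium flux through KCNK3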
KCNQ1 pot = potentiators or activators of human KCNQ1 potassium channel; P51787; CHO-K1 KCNQ1, thallium flux FluxOR fluorescence; active compounds read high; B-score at 10 µM; 310,000 tested, 0.35% active; AID 2648;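 active = fluorescence ratio B-score, a plate-corrected score, at least three library SD, with initial intensity B-score within 5 SD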
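assay system = CHO-K1 cells stably expressing KCNQ1 | medium = assay buffer, equal DMSO in all wells | timing = 37 °C overnight plating, 90-min dark dye load, 20-min compound pretreatment | measured by = kinetic FluxOR thallium fluorescence, 10-s 1-Hz baseline, 110-s post-stimulus read | measure = fluorescence change relative to baseline, converted to B score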
KCNQ1 inh = human KCNQ1 channel inhibition; 310,000 tested, 1.3% active; AID 2642; B-score at 10 µM; P51787; CHO-K1 KCNQ1, FluxOR thallium flux fluorescence; active compounds read high;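 active = compounds whose thallium flux B-score, printed positive for inhibition, exceeds three library SD while starting fluorescence stays within three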;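 also: channel opened by potassium depolarization with thallium stimulus after 20 min compound exposure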
Kir21 block = Kir2.1 (mouse) channel inhibition. HEK293-Kir2.1, FluxOR thallium flux fluorescence; active compounds read low. AID 1672. 310,000 tested, 0.85% active. B-score at 10 µM;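 active = fluorescence ratio B-score at or below minus 3 SD of library scores, with starting-brightness B-score within 2 SD, cut at about -4.2 in these data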;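 also: channel flux triggered by added potassium and thallium sulfate stimulus; B-score of peak minus minimum fluorescence over baseline after thallium stimulus; more negative B-score means stronger Kir2.1 block with less thallium influx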
hERG inh = hERG (human) inhibition as Kir2.1 counter-screen | shares compounds with Kir21 block | hERG-expressing cells, thallium flux | inhibition, % at 10 µM | 320 tested, 20% active;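 also: host cells are CHO cells stably expressing hERG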
KCNK9 inh-2 = selectivity of Kir2.1 inhibitors: effect on human KCNK9. shares compounds with Kir21 block. KCNK9-expressing cells, ion flux inhibition. inhibition, % at 10 µM. 320 tested, 5% active
Kir21 ephys inh = inhibitors of mouse Kir2.1 potassium channel | 320 tested, 71% active | inhibition, % at 25 µM | shares compounds with Kir21 block | Kir2.1 cells, automated patch-clamp current inhibition
KCNQ1 block val = confirmation of human KCNQ1 potassium channel inhibitors | shares compounds with KCNQ1 inh | KCNQ1 cell line, FluxOR thallium flux fluorescence | inhibition, % at 10 µM | 1,600 tested, 93% active;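 active = primary screen active, with duplicate mean exceeding buffer control mean plus 3 SD of buffer wells, cut at about 28% in these data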
CHO Tl flux = KCNQ1 inhibitor counter-screen hit in parental CHO cells | parental CHO-K1, FluxOR thallium flux fluorescence ratio; active compounds read low; zero means no signal rise above baseline | 1,600 tested, 21% active | fluorescence ratio (Tl flux) at 10 µM | shares compounds with KCNQ1 inh;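 active = mean of duplicate thallium-flux fluorescence ratios in parental host cells more than 5 SD below the buffer control mean, cut at about 0.38 in these data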;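 also: ratio is peak minus minimum fluorescence divided by baseline fluorescence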
KCNQ1 ephys val = human KCNQ1 inhibition validated by electrophysiology | shares compounds with KCNQ1 inh | KCNQ1-CHO cells, automated patch clamp current | calls only at 10 µM | 490 tested, 20% active | AID 624120;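 active = KCNQ1 current drop exceeding 3 SD of negative control wells, seen in both duplicate runs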;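 also: steady state current during a 2 s step from -80 to +40 mV; negative values mean current inhibition and positive values mean potentiation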
KCNQ2 spec = rat KCNQ2 inhibition in KCNQ1 inhibitor specificity screen | shares compounds with KCNQ1 inh | KCNQ2 cells, FluxOR thallium flux fluorescence | inhibition, % at 10 µM | 1,600 tested, 71% active | AID 651746;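 active = mean percent inhibition of the KCNQ2 thallium signal more than 5 SD above the buffer-only control wells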;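 also: KCNQ2 expressed in CHO cells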
KCNQ1 KCNE1 spec = KCNQ1 inhibitor that also blocks human KCNQ1/KCNE1 channel. 1,600 tested, 77% active. inhibition, % at 10 µM. KCNQ1/KCNE1 cells, FluxOR thallium flux fluorescence. shares compounds with KCNQ1 inh;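 active = mean percent inhibition of duplicate wells above the buffer-only control mean plus 3 SD of those controls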
KCNK9 inh conf = human KCNK9 inhibitor confirmation. shares compounds with KCNK9 inh-1. HEK293 KCNK9 cells, FluxOR thallium flux fluorescence. inhibition, % at 10 µM. 4,900 tested, 43% active;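 active = thallium signal inhibited by more than 5 SD of the compound-free buffer control wells, on both duplicate plates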
Kir21 sel = tests whether KCNK9 modulators also affect mouse Kir2.1; inhibition, % at 10 µM; shares compounds with KCNK9 inh-1; 4,900 tested, 4% active; AID 492993; Kir2.1 cells, FluxOR thallium flux fluorescence;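 active = thallium signal drop more than 5 SD beyond the mean of the no-compound control wells, seen in both duplicate plates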;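 also: signal is fluorescence rise after thallium addition divided by baseline fluorescence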
HEK293 Tl ctr = non-induced cell nonspecific activity of KCNK9 modulators; shares compounds with KCNK9 inh-1; non-induced KCNK9-HEK293, FluxOR thallium flux; inhibition, % at 10 µM; 4,900 tested, 40% active; AID 492997;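 active = thallium signal drop beyond 5 SD of the untreated control mean, on both duplicate plates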
KCNK3 inh conf = human KCNK3 channel inhibition, confirmation assay; ratio percent of control, % at 10 µM; shares compounds with KCNK3 block; 2,400 tested, 99% active; CHO-KCNK3 thallium flux, FluxOR fluorescence; 0% buffer, 100% carvedilol maximal block; AID 651638;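 active = ratio percent of control, averaged over triplicates, above buffer control mean plus 5 SD, cut at about 64% in these data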;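 also: ratio is the fluorescence rise from min to max over baseline after thallium stimulus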
KCNK3 noninduced = KCNK3 inhibitor counter-screen hit in non-induced cells; shares compounds with KCNK3 block; non-induced KCNK3 parental cells, FluxOR thallium flux; active compounds read low; thallium flux ratio (lower = more inhibition) at 10 µM; 2,400 tested, 40% active; AID 651747;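 active = thallium flux ratio, averaged over three wells, more than 5 SD below the buffer control mean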;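 also: host cells are CHO cells without KCNK3 induction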
Hits are given with their value; . = inactive; / = no result shown. Unless noted, no rule for the calls is given here.

SMILES	hERG protect	KCNK9 inh-1	KCNK3 block	KCNQ1 pot	KCNQ1 inh	Kir21 block	hERG inh	KCNK9 inh-2	Kir21 ephys inh	KCNK9 inh conf	Kir21 sel	HEK293 Tl ctr	KCNK3 inh conf	KCNK3 noninduced	others
CCS(=O)(=O)C1=NN2C(=N)/C(=C\c3ccc(OCCOc4cccc(OC)c4)c(OC)c3)C(=O)N=C2S1	.	.	.	.	.	.	/	/	/	.	.	.	/	/
CC#CC(=O)NCC1(N(C)Cc2ccccc2)Cc2ccccc2C1	.	.	.	.	.	.	/	/	/	/	/	/	/	/
O=C(O)c1cnn(-c2nc(-c3ccc(Cl)c(Cl)c3)cs2)c1C(F)(F)F	.	.	.	.	.	.	.	.	.	.	.	.	/	/
CCOC(=O)CSc1nc(Cc2ccccc2)nc2ccccc12	.	-13.4	.	.	.	-5.99	.	.	31.9%	36.0%	.	.	96.3	.
O=C(/C(=C/O)N=Nc1ccccc1)c1ccc(Cl)cc1	.	.	.	.	.	.	/	/	/	/	/	/	/	/
O=[N+]([O-])c1cccc(-c2csc(Nc3ccccc3)n2)c1	.	.	-13.5	.	.	.	.	.	.	/	/	/	124.3	0.139
Cc1ccc(-c2nc3ccccn3c2NCc2ccc3c(c2)OCO3)cc1	.	-17.1	-9.94	.	10	-7.06	63.0%	56.0%	.	51.5%	.	.	142.7	.	KCNQ1 block val=118.5;CHO Tl flux=.;KCNQ1 ephys val=.;KCNQ2 spec=112.7%;KCNQ1 KCNE1 spec=188.5%
COc1ccc2c(c1)C(SCC(=O)NCCc1ccccc1)CC(C)(C)O2 (stereo unspecified)	.	.	.	.	.	.	/	/	/	.	.	.	/	/
Cc1cc(C)c(C)c(OCCCCN(C)Cc2ccccc2)c1	.	.	.	.	.	-7.28	.	.	8.7%	.	46.5%	.	/	/
COc1cccc(C(C)NC(=S)NCc2ccc(Cl)cc2)c1 (stereo unspecified)	.	.	.	.	8	-7.85	.	.	31.4%	/	/	/	/	/	KCNQ1 block val=.;CHO Tl flux=.;KCNQ2 spec=.;KCNQ1 KCNE1 spec=.
CC(C(=O)NC1C=CS(=O)(=O)C1)N1C(=O)/C(=C/c2cccc(Cl)c2)SC1=S (stereo unspecified)	.	.	.	.	.	.	/	/	/	.	.	.	/	/

Source: PubChem
